Experimental data as given in ChEMBL document CHEMBL1124927, “Synthesis and structure-activity relationships of new 7-[3-(fluoromethyl)piperazinyl]- and -(fluorohomopiperazinyl)quinolone antibacterials” (1990).
In brackets after ≈: the same amount, converted by molar mass.

Assays:
Escherichia coli [1] = experiment: In vitro minimal inhibitory concentration against Escherichia coli ATCC 25922 (Ec(A)); assay type: functional
Method in brief: (§1)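 Agar dilution: two-fold serial drug dilutions in Mueller–Hinton agar; plates inoculated with 1–5 × 10⁴ CFU via Steers multiple inocula replicator; incubated 18 h at 35 °C. MIC = lowest concentration preventing macroscopic growth.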

Enterobacter cloacae [2] = experiment: (§2) In vitro minimal inhibitory concentration against Enterobacter cloacae VGH-84-39 (Et(c)); assay type: functional
Staphylococcus aureus [3] = experiment: In vitro minimal inhibitory concentration against Staphylococcus aureus Smith (MP) (Sa(A)); assay type: functional; method in brief: as §1
Escherichia coli [4] = experiment: In vitro minimal inhibitory concentration against Escherichia coli #311 (Ec(B)); assay type: functional; method in brief: as §1
Enterococcus faecalis [5] = experiment: In vitro minimal inhibitory concentration against Streptococcus faecalis UCI-85 (Sf(U)); assay type: functional; method in brief: as §1
Pseudomonas aeruginosa = experiment: In vitro minimal inhibitory concentration against Pseudomonas aeruginosa 12-4-4 (Pa); assay type: functional; method in brief: as §1
Morganella morganii = experiment: In vitro minimal inhibitory concentration against Morganella morganii CMC-84-39 (Mn); assay type: functional; method in brief: as §1
Enterococcus faecalis [6] = experiment: In vitro minimal inhibitory concentration Streptococcus faecalis VGH-84 (Sf(V)); assay type: functional; method in brief: as §1
Staphylococcus aureus [7] = experiment: In vitro minimal inhibitory concentration against Staphylococcus aureus ATCC 29213 (Sa(B)); assay type: functional; method in brief: as §1
Escherichia coli [8] = experiment: Median effective dose against female mice infected with Escherichia coli #311 after subcutaneous administration; assay type: functional; conditions: sc
Method in brief: (§3)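 CD-1 female mice (20 ± 2 g) infected ip with 0.5 mL standardized bacterial suspension (E. coli #311 in trypticase–soy broth; S. aureus Smith in 5% hog gastric mucin). Dosed 0.5 h post-infection, oral or subcutaneous, 2-fold dose increments in 0.5 mL 0.2% aqueous agar; five mice per dose. 7-day survival pooled from three tests; ED50 by probit analysis, 95% confidence limits.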

Escherichia coli [9] = experiment: Median effective dose against female mice infected with Escherichia coli #311 after oral administration; assay type: functional; method in brief: as §3
[10] = Ratio of ED50 value of (po/sc) was determined for Staphylococcus aureus Smith; assay type: functional
Method in brief: (§4)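 Oral and subcutaneous ED50 values from ip-infected CD-1 female mice (treated 0.5 h post-infection, 2-fold doses in 0.2% aqueous agar, five mice/dose, 7-day survival, three pooled tests, probit analysis); ratio taken as po ED50 divided by sc ED50, as an index of absorption.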

Staphylococcus aureus [11] = experiment: Median effective dose against female mice infected with Staphylococcus aureus Smith after oral administration; assay type: functional; method in brief: as §3
[12] = Ratio of ED50 value of (po/sc) was determined for Escherichia coli #311; assay type: functional; method in brief: as §4
Staphylococcus aureus [13] = experiment: Median effective dose against female mice infected with Staphylococcus aureus Smith after subcutaneous administration; assay type: functional; conditions: sc; method in brief: as §3
Escherichia coli [14] = experiment: animal or person; conditions: in Mus musculus, po
Escherichia coli [15] = experiment: animal or person; conditions: in Mus musculus, sc
Enterobacter cloacae [16] = experiment: as §2; assay type: functional; method in brief: as §1; remark: listed apart in the source

Structure (SMILES) | MIC (Escherichia coli [1]) [µg/mL] | MIC (Enterobacter cloacae [2]) [µg/mL] | MIC (Staphylococcus aureus [3]) [µg/mL] | MIC (Escherichia coli [4]) [µg/mL] | MIC (Enterococcus faecalis [5]) [µg/mL] | MIC (Pseudomonas aeruginosa) [µg/mL] | MIC (Morganella morganii) [µg/mL] | MIC (Enterococcus faecalis [6]) [µg/mL] | MIC (Staphylococcus aureus [7]) [µg/mL] | ED50 (Escherichia coli [8]) [mg/kg] | ED50 (Escherichia coli [9]; Escherichia coli, po) [mg/kg] | Ratio [10] | ED50 (Staphylococcus aureus [11]) [mg/kg] | Ratio [12] | ED50 (Staphylococcus aureus [13]) [mg/kg] | ED50 (Escherichia coli [14]) [mg/kg] | ED50 (Escherichia coli [15]) [mg/kg] | ED50 (Escherichia coli [9]) [mg/kg] | MIC (Enterobacter cloacae [16]) [µg/mL]
CCn1cc(C(=O)O)c(=O)c2cc(F)c(N3CCNC(C(F)F)C3)c(F)c21 (stereo not given) | 0.5 (≈ 1.29 µM) | 1 (≈ 2.58 µM) | 0.12 (≈ 0.31 µM) | 0.5 (≈ 1.29 µM) | 4 (≈ 10.3 µM) | 32 (≈ 82.6 µM) | 1 (≈ 2.58 µM) | 4 (≈ 10.3 µM) | 0.25 (≈ 0.645 µM) |  |  |  |  |  |  |  |  |  | 
O=C(O)c1cn(C2CC2)c2cc(N3CCNC(CF)C3)c(F)cc2c1=O (stereo not given) | 0.06 (≈ 0.165 µM) | 0.12 (≈ 0.33 µM) | 0.12 (≈ 0.33 µM) | 0.03 (≈ 0.0826 µM) | 2 (≈ 5.5 µM) | 2 (≈ 5.5 µM) | 0.12 (≈ 0.33 µM) | 1 (≈ 2.75 µM) | 0.25 (≈ 0.688 µM) | 0.6 | 1.2 | 3 | 2.8 | 2 | 0.94 |  |  |  | 
O=C(O)c1cn(C2CC2)c2cc(N3CCCNCC3)c(F)cc2c1=O | 0.03 (≈ 0.0869 µM) | 0.03 (≈ 0.0869 µM) | 0.25 (≈ 0.724 µM) | 0.03 (≈ 0.0869 µM) | 2 (≈ 5.79 µM) | 1 (≈ 2.9 µM) | 0.03 (≈ 0.0869 µM) | 1 (≈ 2.9 µM) | 2 (≈ 5.79 µM) |  |  |  |  |  |  |  |  |  | 
O=C(O)c1cn(C2CC2)c2cc(N3CCNCC3)c(F)cc2c1=O [CIPROFLOXACIN] | ≤ 0.015 |  | 0.25 (≈ 0.754 µM) | ≤ 0.015 | 1 (≈ 3.02 µM) |  | 0.015 (≈ 0.0453 µM) | 1 (≈ 3.02 µM) | 1 (≈ 3.02 µM) |  |  |  | 3.8 |  | 0.69 | 0.49 | 0.07 |  | 
O=C(O)c1cn(C2CC2)c2cc(N3CCNCC(F)C3)c(F)cc2c1=O (stereo not given) | 0.03 (≈ 0.0826 µM) | 0.06 (≈ 0.165 µM) | 0.25 (≈ 0.688 µM) | 0.03 (≈ 0.0826 µM) | 4 (≈ 11 µM) | 2 (≈ 5.5 µM) | 0.06 (≈ 0.165 µM) | 4 (≈ 11 µM) | 1 (≈ 2.75 µM) |  |  |  |  |  |  |  |  |  | 
CCn1cc(C(=O)O)c(=O)c2cc(F)c(N3CCNC(CF)C3)cc21 (stereo not given) | 0.12 (≈ 0.342 µM) | 0.12 (≈ 0.342 µM) | ≤ 0.12 | ≤ 0.12 | 4 (≈ 11.4 µM) | 32 (≈ 91.1 µM) | 0.12 (≈ 0.342 µM) | 2 (≈ 5.69 µM) | 0.25 (≈ 0.712 µM) | 3 |  | 2.3 | 6 | 1 | 2.6 |  |  | 2.8 | 
O=C(O)c1cn(C2CC2)c2cc(N3CCNCC(O)C3)c(F)cc2c1=O (stereo not given) | 0.25 (≈ 0.692 µM) | 0.25 (≈ 0.692 µM) | 4 (≈ 11.1 µM) | 0.5 (≈ 1.38 µM) | 16 (≈ 44.3 µM) | 2 (≈ 5.53 µM) | 0.12 (≈ 0.332 µM) | 16 (≈ 44.3 µM) | 16 (≈ 44.3 µM) |  |  |  |  |  |  |  |  |  | 
CC1CN(c2cc3c(cc2F)c(=O)c(C(=O)O)cn3C2CC2)CCN1 (stereo not given) | ≤ 0.015 | 0.015 (≈ 0.0434 µM) | 0.12 (≈ 0.347 µM) | ≤ 0.015 | 2 (≈ 5.79 µM) | 0.25 (≈ 0.724 µM) | 0.03 (≈ 0.0869 µM) | 1 (≈ 2.9 µM) | 0.5 (≈ 1.45 µM) | 0.09 | 0.42 | 3.9 | 2.4 | 4.7 | 0.61 |  |  |  | 
CCn1cc(C(=O)O)c(=O)c2cc(F)c(N3CCNC(CO)C3)cc21.Cl (stereo not given) | 2 | 1 | 8 | 1 | 16 | 64 | 0.5 | 16 | 32 |  |  |  |  |  |  |  |  |  | 
O=C(O)c1cn(-c2ccc(F)cc2)c2cc(N3CCNC(CF)C3)c(F)cc2c1=O (stereo not given) | 0.25 (≈ 0.599 µM) |  | 0.25 (≈ 0.599 µM) | 0.25 (≈ 0.599 µM) | 4 (≈ 9.58 µM) | 8 (≈ 19.2 µM) | 1 (≈ 2.4 µM) | 4 (≈ 9.58 µM) | 0.5 (≈ 1.2 µM) |  |  |  |  |  |  |  |  |  | 0.25 (≈ 0.599 µM)
